Our source for the IC50 values is ChEMBL document CHEMBL3102852, “Design, synthesis and cytotoxic activity of novel sulfonylurea derivatives of podophyllotoxin” (Bioorg Med Chem, 2014).

Assay type in all cases: functional, cell-based
One experiment deals with A549. As to the kind of experiment: Cytotoxicity against human A549 cells after 72 hrs by sulforhodamine B assay. Conditions: A549, 72 h. The procedure, abridged: (§1)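 Cells seeded at 3-5 × 10^3 per well in RPMI-1640 with 10% FBS containing various sample concentrations, incubated 72 h. Attached cells fixed with cold 50% trichloroacetic acid for 30 min, stained with 0.04% SRB for 30 min, bound dye solubilized in 10 mM Tris-base, absorbance read at 515 nm. Triplicate experiments; KBvin is a vincristine-selected MDR KB subline.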
For orientation: Sulforhodamine B stains cellular protein and so reports cell mass.

Experiment [1] in a line: Cytotoxicity against multidrug-resistant human KBVIN cells after 72 hrs by sulforhodamine B assay. Summed up: as §1
The test system of the next experiment is KB. Kind of experiment: Cytotoxicity against human KB cells after 72 hrs by sulforhodamine B assay. Summed up:
as §1

The next experiment has as its system DU-145. As to the kind of experiment: Cytotoxicity against human DU145 cells after 72 hrs by sulforhodamine B assay. The note with it: DU-145, 72 h. Summed up:
as §1

Broadly, the IC50 is the concentration at which inhibition is half-maximal. Take `COc1cc([C@@H]2c3cc4c(cc3[C@@H](NC(=O)NS(=O)(=O)c3ccccc3)[C@H]3COC(=O)[C@H]23)OCO4)cc(OC)c1O`: the IC50 in the experiment on A549 came out at 8.25 µM; in experiment [1] it was 8.76 µM; with KB, 8.38 µM; in the experiment with DU-145 it was 8.1 µM.
The like results for `COc1ccc(S(=O)(=O)NC(=O)N[C@@H]2c3cc4c(cc3[C@@H](c3cc(OC)c(O)c(OC)c3)[C@H]3C(=O)OC[C@@H]32)OCO4)cc1` were, in that order, 7.67 µM, 8.79 µM, 9.49 µM and 9.66 µM.
The like results for `COc1cc([C@@H]2c3cc4c(cc3[C@@H](NC(=O)NS(=O)(=O)c3ccc(C)cc3)[C@H]3COC(=O)[C@H]23)OCO4)cc(OC)c1O` were, in that order, over 20 µM, over 20 µM, over 20 µM and over 20 µM.
The like results for `COc1cc([C@@H]2c3cc4c(cc3[C@@H](NC(=O)NS(=O)(=O)c3ccc(C(C)C)cc3)[C@H]3COC(=O)[C@H]23)OCO4)cc(OC)c1O` were, in that order, 7.72 µM, 8.35 µM, 9.51 µM and 9.32 µM.
Take `COc1cc([C@@H]2c3cc4c(cc3[C@@H](NC(=O)NS(=O)(=O)c3ccc(F)cc3)[C@H]3COC(=O)[C@H]23)OCO4)cc(OC)c1O`: the half-inhibitory concentration (IC50) in the experiment on A549 stood at 7.82 µM; in experiment [1], 7.92 µM; in the experiment on KB, 9 µM; in the experiment with DU-145, 9.61 µM.
The like results for `COc1cc([C@@H]2c3cc4c(cc3[C@@H](NC(=O)NS(=O)(=O)c3ccc(Cl)cc3)[C@H]3COC(=O)[C@H]23)OCO4)cc(OC)c1O` were, in that order, 9.03 µM, 7.95 µM, 10.6 µM and 11.5 µM.
The like results for `COc1cc([C@@H]2c3cc4c(cc3[C@@H](NC(=O)NS(=O)(=O)Cc3ccccc3)[C@H]3COC(=O)[C@H]23)OCO4)cc(OC)c1O` were, in that order, 8.63 µM, 14 µM, 11.8 µM and 11.2 µM.
The like results for `COc1ccc(S(=O)(=O)NC(=O)N[C@@H]2c3cc4c(cc3[C@@H](c3cc(OC)c(O)c(OC)c3)[C@H]3C(=O)OC[C@@H]32)OCO4)c(OC)c1` were, in that order, 8 µM, 8.56 µM, 8.08 µM and 8.51 µM.
As to `COc1cc([C@@H]2c3cc4c(cc3[C@@H](NC(=O)NS(=O)(=O)c3ccc5ccccc5c3)[C@H]3COC(=O)[C@H]23)OCO4)cc(OC)c1O`, the IC50 was found to be 8.49 µM in the experiment on A549, 8.62 µM in experiment [1], 9.7 µM with KB and 10.5 µM in the experiment on DU-145.
The like results for `COc1cc([C@@H]2c3cc4c(cc3[C@@H](NC(=O)NS(C)(=O)=O)[C@H]3COC(=O)[C@H]23)OCO4)cc(OC)c1OC` were, in that order, over 20 µM, over 20 µM, over 20 µM and over 20 µM.
The like results for `CCS(=O)(=O)NC(=O)N[C@@H]1c2cc3c(cc2[C@@H](c2cc(OC)c(OC)c(OC)c2)[C@H]2C(=O)OC[C@@H]21)OCO3` were, in that order, over 20 µM, over 20 µM, over 20 µM and over 20 µM.
The like results for `COc1cc([C@@H]2c3cc4c(cc3[C@@H](NC(=O)NS(=O)(=O)c3ccccc3)[C@H]3COC(=O)[C@H]23)OCO4)cc(OC)c1OC` were, in that order, 1.6 µM, 1.76 µM, 1.41 µM and 1.44 µM.
Consider `COc1cc([C@@H]2c3cc4c(cc3[C@@H](NC(=O)NS(=O)(=O)c3ccc(C)cc3)[C@H]3COC(=O)[C@H]23)OCO4)cc(OC)c1OC`, for which the IC50 (in the experiment with A549; in experiment [1]; with KB; in the experiment on DU-145) was over 20 µM throughout.
Take `COc1cc([C@@H]2c3cc4c(cc3[C@@H](NC(=O)NS(=O)(=O)c3ccc(Cl)cc3)[C@H]3COC(=O)[C@H]23)OCO4)cc(OC)c1OC`: the IC50 in the experiment with A549 turned out to be 1.89 µM; in experiment [1], 2.01 µM; in the experiment with KB, 1.72 µM; in the experiment on DU-145 it was 1.75 µM.
The like results for `COc1cc([C@@H]2c3cc4c(cc3[C@@H](NC(=O)NS(C)(=O)=O)[C@H]3COC[C@H]23)OCO4)cc(OC)c1OC` were, in that order, over 20 µM, over 20 µM, over 20 µM and over 20 µM.
For `COc1cc([C@@H]2c3cc4c(cc3[C@@H](NC(=O)NS(=O)(=O)c3ccc(C(C)C)cc3)[C@H]3COC[C@H]23)OCO4)cc(OC)c1OC`, the IC50 in the experiment with A549 was 11.8 µM; in experiment [1] it was 13.2 µM; with KB, 11 µM; with DU-145 it was 11.9 µM.
The like results for `COc1ccc(S(=O)(=O)NC(=O)N[C@@H]2c3cc4c(cc3[C@@H](c3cc(OC)c(OC)c(OC)c3)[C@H]3COC[C@@H]32)OCO4)c(OC)c1` were, in that order, 14.9 µM, over 20 µM, 12 µM and 14.3 µM.
The like results for `COc1cc([C@@H]2c3cc4c(cc3[C@@H](NC(=O)NS(C)(=O)=O)[C@H]3COC(=O)[C@H]23)OCO4)cc(OC)c1O` were, in that order, over 20 µM, over 20 µM, over 20 µM and over 20 µM.
The like results for `CCS(=O)(=O)NC(=O)N[C@@H]1c2cc3c(cc2[C@@H](c2cc(OC)c(O)c(OC)c2)[C@H]2C(=O)OC[C@@H]21)OCO3` were, in that order, over 20 µM, over 20 µM, over 20 µM and over 20 µM.
For `CCCCS(=O)(=O)NC(=O)N[C@@H]1c2cc3c(cc2[C@@H](c2cc(OC)c(O)c(OC)c2)[C@H]2C(=O)OC[C@@H]21)OCO3`, the IC50 in the experiment with A549 is 7.96 µM; in experiment [1], 14 µM; with KB, 10.9 µM; with DU-145, 11.9 µM.
In turn, `COc1cc([C@@H]2c3cc4c(cc3[C@@H](O[C@@H]3O[C@@H]5CO[C@@H](C)O[C@H]5[C@H](O)[C@H]3O)[C@H]3COC(=O)[C@H]23)OCO4)cc(OC)c1O` [ETOPOSIDE] gave an IC50 in experiment [1] of over 20 µM.
